According to ChEMBL document CHEMBL2016533, “Paviosides A-H, eight new oleane type saponins from Aesculus pavia with cytotoxic activity” (Bioorg Med Chem, 2012):
In brackets after ≈: the same amount, converted by molar mass.

Assays:
J774 = assay: Cytotoxicity against mouse J774 cells after 72 hrs by MTT assay; assay type: functional, cell-based; conditions: J774, 72 h
How it was run: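 J774 murine monocyte/macrophage cells are kept in suspension in stirred bottles (37 °C, DMEM, 10% FBS, 25 mM HEPES, 2 mM glutamine), then plated and allowed 2 h to adhere (37 °C, 5% CO2). Medium is refreshed, 1.2 v/v serial dilutions are added, and cells incubate 72 h. MTT (5 mg/mL) is added for 3 h, then solubilized in 50% DMF/20% SDS, pH 4.5. % dead cells = 100 − (OD treated/OD control)×100.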

WEHI-164 = assay: Cytotoxicity against mouse WEHI164 cells after 72 hrs by MTT assay; assay type: functional, cell-based; conditions: WEHI-164, 72 h
How it was run: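 WEHI 164 murine fibrosarcoma cells are kept adherent (DMEM, 10% heat-inactivated FBS, 25 mM HEPES), then plated and allowed 2 h to adhere (37 °C, 5% CO2). Medium is refreshed, 1.2 v/v serial dilutions are added, and cells incubate 72 h. MTT (5 mg/mL) is added for 3 h, then solubilized in 50% DMF/20% SDS, pH 4.5. % dead cells = 100 − (OD treated/OD control)×100.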

| Structure (SMILES) | IC50 (J774) | IC50 (WEHI-164) |
| --- | --- | --- |
| C/C=C(/C)C(=O)O[C@H]1[C@H](OC(C)=O)[C@]2(CO)[C@H](O)C[C@]3(C)C(=CC[C@@H]4[C@@]5(C)CC[C@H](O[C@@H]6O[C@H](C(=O)O)[C@@H](O[C@@H]7OC[C@@H](O)[C@H](O)[C@H]7O)[C@H](O)[C@H]6O[C@@H]6OC[C@@H](O)[C@H](O)[C@H]6O)[C@](C)(CO)[C@@H]5CC[C@]43C)[C@@H]2CC1(C)C [PAVIOSIDEH] | 3.5 µg/mL (≈ 3.27 µM) | 3.2 µg/mL (≈ 2.99 µM) |
| C/C=C(/C)C(=O)O[C@H]1[C@H](OC(C)=O)[C@]2(CO)[C@H](O)C[C@]3(C)C(=CC[C@@H]4[C@@]5(C)CC[C@H](O[C@@H]6O[C@H](C(=O)O)[C@@H](O[C@@H]7OC[C@@H](O)[C@H](O)[C@H]7O)[C@H](O)[C@H]6O[C@@H]6OC[C@@H](O)[C@H](O)[C@H]6O)C(C)(C)[C@@H]5CC[C@]43C)[C@@H]2CC1(C)C [PAVIOSIDEF] | 2.8 µg/mL (≈ 2.65 µM) | 2.3 µg/mL (≈ 2.18 µM) |
| C/C=C(\C)C(=O)O[C@H]1[C@H](OC(C)=O)[C@]2(CO)[C@H](O)C[C@]3(C)C(=CC[C@@H]4[C@@]5(C)CC[C@H](O[C@@H]6O[C@H](C(=O)O)[C@@H](O[C@@H]7OC[C@@H](O)[C@H](O)[C@H]7O)[C@H](O)[C@H]6O[C@@H]6OC[C@@H](O)[C@H](O)[C@H]6O)[C@](C)(CO)[C@@H]5CC[C@]43C)[C@@H]2CC1(C)C [PAVIOSIDEG] | 3.6 µg/mL (≈ 3.36 µM) | 3.5 µg/mL (≈ 3.27 µM) |
| C/C=C(\C)C(=O)O[C@H]1[C@H](OC(C)=O)[C@]2(CO)[C@H](O)C[C@]3(C)C(=CC[C@@H]4[C@@]5(C)CC[C@H](O[C@@H]6O[C@H](C(=O)O)[C@@H](O[C@@H]7OC[C@@H](O)[C@H](O)[C@H]7O)[C@H](O)[C@H]6O[C@@H]6OC[C@@H](O)[C@H](O)[C@H]6O)C(C)(C)[C@@H]5CC[C@]43C)[C@@H]2CC1(C)C [PAVIOSIDEE] | 2.9 µg/mL (≈ 2.75 µM) | 2.1 µg/mL (≈ 1.99 µM) |
| C/C=C(/C)C(=O)O[C@H]1[C@H](OC(C)=O)[C@]2(CO)[C@H](O)C[C@]3(C)C(=CC[C@@H]4[C@@]5(C)CC[C@H](O[C@@H]6O[C@H](C(=O)O)[C@@H](O[C@@H]7O[C@H](CO)[C@@H](O)[C@H](O)[C@H]7O)[C@H](O)[C@H]6O[C@@H]6OC[C@@H](O)[C@H](O)[C@H]6O)C(C)(C)[C@@H]5CC[C@]43C)[C@@H]2CC1(C)C [PAVIOSIDEB] | 5.1 µg/mL (≈ 4.7 µM) | 4.9 µg/mL (≈ 4.52 µM) |
| C/C=C(\C)C(=O)O[C@H]1[C@H](OC(C)=O)[C@]2(CO)[C@H](O)C[C@]3(C)C(=CC[C@@H]4[C@@]5(C)CC[C@H](O[C@@H]6O[C@H](C(=O)O)[C@@H](O[C@@H]7O[C@H](CO)[C@H](O)[C@H](O)[C@H]7O)[C@H](O)[C@H]6O[C@@H]6OC[C@@H](O)[C@H](O)[C@H]6O)C(C)(C)[C@@H]5CC[C@]43C)[C@@H]2CC1(C)C [PAVIOSIDEC] | 5.7 µg/mL (≈ 5.25 µM) | 6.5 µg/mL (≈ 5.99 µM) |
| C/C=C(\C)C(=O)O[C@H]1[C@H](OC(C)=O)[C@]2(CO)[C@H](O)C[C@]3(C)C(=CC[C@@H]4[C@@]5(C)CC[C@H](O[C@@H]6O[C@H](C(=O)O)[C@@H](O[C@@H]7O[C@H](CO)[C@@H](O)[C@H](O)[C@H]7O)[C@H](O)[C@H]6O[C@@H]6OC[C@@H](O)[C@H](O)[C@H]6O)C(C)(C)[C@@H]5CC[C@]43C)[C@@H]2CC1(C)C [PAVIOSIDEA] | 5.7 µg/mL (≈ 5.25 µM) | 4.8 µg/mL (≈ 4.42 µM) |
| C/C=C(/C)C(=O)O[C@H]1[C@H](OC(C)=O)[C@]2(CO)[C@H](O)C[C@]3(C)C(=CC[C@@H]4[C@@]5(C)CC[C@H](O[C@@H]6O[C@H](C(=O)O)[C@@H](O[C@@H]7O[C@H](CO)[C@H](O)[C@H](O)[C@H]7O)[C@H](O)[C@H]6O[C@@H]6OC[C@@H](O)[C@H](O)[C@H]6O)C(C)(C)[C@@H]5CC[C@]43C)[C@@H]2CC1(C)C [PAVIOSIDED] | 6.6 µg/mL (≈ 6.08 µM) | 7.1 µg/mL (≈ 6.54 µM) |
